S1P3 ag: agonists of human S1P3 receptor. Q99500. S1P3 NFAT-BLA reporter cells, agonism, FRET ratio; relative to 1 µM S1P, basal subtracted. activation, % at 4.5 µM. hit rate 0.1% among 60,000;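 active = activation above the screen-wide mean plus 3 SD, cut at about 4.5% in these data, passing the limit was not always enough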
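Benchmarks: high control 1 µM S1P / System: stable CHO line with human S1P3, Gα16, NFAT-BLA reporter / Dosing: single compound concentration, 4.5 µM final / Timing: 4 h compound at 37 °C, 2 h substrate at RT / Measured by: FRET β-lactamase substrate fluorescence, excitation 405 nm, 460/535 nm emission ratio, background-subtracted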
HTR1E agonist: activates the human 5-HT1E serotonin receptor | hit rate 0.69% among 65,000 | activation, % at 6 µM | P28566 | CHO 5-HT1E Ga15 NFAT-bla reporter, FRET; 0% DMSO wells, 100% control agonist wells;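 active = activation above a set limit, the screen-wide mean activation plus 3 SD, cut at about 8.5% in these data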
5HT1a antag: antagonists of human 5-HT1a serotonin receptor | P08908 | CHO 5-HT1a Ga15 NFAT-bla reporter, antagonist mode | inhibition, % at 10 µM | hit rate 0.68% among 62,000 | AID 612;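 active = inhibition above the mean of all tested compounds plus 3 SD, cut at about 43% in these data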;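 also: receptor stimulated by 5-CT agonist at 100 nM near EC80; beta-lactamase reporter measured by ratiometric fluorescence of a cleavable substrate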
S1P1 ag pot: agonists and agonism potentiators of human S1P1 receptor; activation, % at 9.5 µM; S1P1 CRE-bla cells, forskolin, beta-lactamase FRET, potentiator mode; S1P1 agonist co-added at EC20, 2 nM; 100% = saturating reference agonist, 0% = basal; P21453; hit rate 0.57% among 56,000;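 active = activation above a cutoff set at the mean activation of all tested compounds plus 3 SD, cut at about 54% in these data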;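 also: forskolin at 4 µM as EC80 and the EC20 agonist is SEW2871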
Target sequence (P21453 whole entry, looked up): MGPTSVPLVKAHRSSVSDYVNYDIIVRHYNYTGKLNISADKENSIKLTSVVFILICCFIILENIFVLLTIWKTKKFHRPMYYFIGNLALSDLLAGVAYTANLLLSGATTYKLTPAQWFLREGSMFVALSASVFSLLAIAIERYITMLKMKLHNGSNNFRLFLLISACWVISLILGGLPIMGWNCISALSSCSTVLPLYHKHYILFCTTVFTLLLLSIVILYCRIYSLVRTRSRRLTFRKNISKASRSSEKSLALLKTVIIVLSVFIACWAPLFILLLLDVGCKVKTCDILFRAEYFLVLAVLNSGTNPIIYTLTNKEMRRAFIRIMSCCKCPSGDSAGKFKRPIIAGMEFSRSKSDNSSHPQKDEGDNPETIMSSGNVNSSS
5HT1a ag: 5-HT1a (human) receptor agonism | P08908 | CHO 5-HT1a Ga15 NFAT-bla reporter, FRET ratio; 0% basal, 100% maximal reference agonist | activation, % at 10 µM | hit rate 0.56% among 65,000;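 active = activation above the screen-wide mean activation plus 3 SD, cut at about 19% in these data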
HTR1E antagonist: blocks the human 5-HT1E serotonin receptor; P28566; CHO 5-HT1E Ga15 NFAT-bla reporter, FRET, antagonist; inhibition, % at 6 µM; hit rate 0.99% among 65,000;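 active = inhibition above a set limit, the mean inhibition across every tested compound plus 3 SD, cut at about 29% in these data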;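 also: signal is the 460 over 535 nm emission ratio of beta-lactamase substrate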
Large screens that a line does not name were inactive. An excerpt weighted towards active compounds, which were near 3% of everything screened.

CCOC(=O)C1CCCN(Cc2c(F)cccc2Cl)C1 (centres undefined)	none (no result: S1P1 ag pot)
O=C(CSc1nc2ccccc2o1)Nc1nc2ccccc2s1	none
Cc1cc(C(=O)N2CCN(C(c3ccccc3)c3ccccc3)CC2)no1	S1P1 ag pot 69.4
O=C(NCc1ccccc1)C1CCCN(C(=O)Nc2ccccc2)C1 (centres undefined)	none
FC(F)(F)c1cccc(N2CCN(Cc3cccnc3)CC2)c1	none
CCOC(=O)c1c(CN2CCCCC2)oc2ccc(OC)cc12	5HT1a ag 21.1 (no result: 5HT1a antag)
CCCOc1ccccc1Cn1c(=O)oc2ccc(C)cc21	5HT1a antag 44 (no result: S1P3 ag, S1P1 ag pot)
COc1cccc(-c2cc(C(F)(F)F)nc(NCc3ccco3)n2)c1	5HT1a antag 47 (no result: S1P3 ag, S1P1 ag pot)
O=C(NCc1cccs1)C1CCN(c2ccc(S(=O)(=O)N3CCOCC3)cc2Cl)CC1	HTR1E antagonist 40
CCCCOc1ccccc1C1C(C(=O)OC)=CN(CC)C=C1C(=O)OC	5HT1a ag 40
Cc1noc(C)c1COc1cccc(C(=O)OCC(=O)N2CC(=O)Nc3ccccc32)c1	HTR1E antagonist 38.2
N#Cc1ccccc1Cn1c(-c2cscn2)nc2ccccc21	none
Cc1ccc2oc(=O)n(CCOc3ccccc3Cl)c2c1	HTR1E antagonist 32
CC(C)(C)C1CCc2onc(C(=O)N3CCOCC3)c2C1 (centres undefined)	none
O=C(CSc1nc(-c2cccs2)cc(C(F)(F)F)n1)NCc1ccco1	none
Cn1c(C(=O)NCCCN2CCN(c3ccccc3F)CC2)cc2c(=O)[nH]c3ccccc3c21	HTR1E agonist 25, 5HT1a antag 75
Cc1ccc(C)n1NC(=O)c1ccc(Cl)cc1Cl	none
CCN(CCCNC(=O)COc1cc(=O)n(C)c2ccccc12)c1cccc(C)c1	HTR1E agonist 24
CCOC(=O)c1c(CN2CCN(C)CC2)oc2ccc(OC)cc12	none
Cc1oc(-c2ccc(Cl)cc2)nc1CN1CCCC(C(=O)NCCCN2CCOCC2)C1 (centres undefined)	HTR1E agonist 23
Cn1c(=O)cc(OCC(=O)NCCCN2CCN(c3ccccc3F)CC2)c2ccccc21	5HT1a antag 61
CCN(CC)CCNC(=O)c1ccc2c(=O)n(CCc3ccccc3)c(=O)[nH]c2c1	none (no result: S1P3 ag, S1P1 ag pot)
Cc1nc(SCC(=O)NCc2ccco2)c2c(C)c(C)sc2n1	none
CCCCN(C)CCCNC(=O)CCn1nc(-c2ccccc2)ccc1=O	HTR1E agonist 22
CCOc1ccc(-c2noc(-c3cccnc3)n2)cc1OC	S1P1 ag pot 114
CCCSc1nc(N)c(C#N)c(-c2ccc(C)cc2)c1C#N	none
CCCC(=O)Nc1cnc(NC(=O)c2cccc(F)c2)cc1C	none (no result: S1P3 ag, S1P1 ag pot)
OCCOCCn1c2ccccc2c2ccccc21	none
N#CCCN1CCN(C(=S)c2ccc(-c3cc(Cl)ccc3Cl)o2)CC1	HTR1E antagonist 31
Cc1cccc(N2CCN(C(=O)CSCc3c(C)noc3C)CC2)c1C	S1P1 ag pot 82
Cc1ccnc(NC(=O)CCCOc2cc(=O)n(C)c3ccccc23)c1	5HT1a antag 66
FC(F)(F)c1cccc(N2Cc3ccccc3C2)c1	HTR1E agonist 10.8
COC(=O)C1CCN(C(=O)C(C)Oc2ccc(Cl)cc2Cl)CC1 (centres undefined)	5HT1a ag 90 (no result: S1P3 ag, S1P1 ag pot)
CCCOc1ccc2oc(=O)c3c(c2c1)CCCN3C(=O)CN(C)Cc1ccccc1	none
Cc1noc(C)c1S(=O)(=O)N(CC(=O)N1CCn2c1nc1ccccc12)c1ccc(C(C)C)cc1	none
CC(=O)N1CCc2ccc(C(=O)CN3CCN(c4cccc(C)c4C)CC3)cc21	HTR1E agonist 46
N#Cc1cc2c(=O)n3ccccc3nc2n(Cc2cccnc2)c1=O	5HT1a ag 37
CCOC(=O)c1c(NC(=O)CSc2nnc(CNc3ccc(OC)cc3)n2C)sc(C)c1C	none
COc1ccc2nc3sc(C(=O)N4CCN(C)CC4)cc3cc2c1	HTR1E agonist 25.3
O=S1(=O)C=C(Sc2nc3cc(Cl)ccc3o2)c2ccccc21	5HT1a antag 93.7, S1P1 ag pot 80.1, HTR1E antagonist 80.0
COc1cccc(N2CC(O)=C(c3nc4ccccc4c(=O)[nH]3)C2=N)c1	HTR1E antagonist 33.9 (no result: S1P3 ag, S1P1 ag pot)
O=C(c1ccco1)N(CCCN1CCOCC1)c1nc(-c2ccc(Cl)cc2)cs1	5HT1a antag 48
Oc1ccc(-c2nnc(SCC3CCCCC3)o2)cc1	S1P1 ag pot 113
O=C(O)c1ccccc1C(=O)N1CC=C(c2ccccc2)CC1	HTR1E agonist 12.0
COCCNC(=O)c1cn(C)c(=O)c2cc(OC)c(OC)cc12	none (no result: S1P3 ag, S1P1 ag pot)
Nc1nonc1C(=O)NCCNCc1cc(Br)ccc1OCc1ccccc1F	5HT1a antag 52, S1P1 ag pot 78
COc1ccc(Cl)cc1-c1nc(-c2ccc(NC(=O)c3ccncc3)cc2)no1	none
Cc1nnc(Sc2nc(Sc3nnc(C)s3)nc(N3CCN(C)CC3)n2)s1	5HT1a antag 78, HTR1E antagonist 68
O=S(=O)(Nc1ccc2c(c1)OCO2)c1ccc(Br)s1	none
CCn1c(=O)cc(C(=O)OC)sc1=Nc1ccc(F)c(F)c1	HTR1E antagonist 38
COc1cccc(Cn2c(N)c(C#N)c3nc4ccccc4nc32)c1OC	HTR1E antagonist 33
CCn1c(COc2ccc3c(c2)OCO3)nnc1SCC(=O)c1ccccc1	none
Cc1ccc2oc(C(=O)Nc3c(C)n(C)n(-c4ccccc4)c3=O)c(C)c2c1	none (no result: S1P1 ag pot)
CCCCn1c(SCC(=O)Nc2ccc3c(c2)OCO3)nc2c1c(=O)n(C)c(=O)n2C	none
COc1ccc(Cl)cc1C(=O)Nc1ccccc1N1CCN(C(=O)C(C)C)CC1	none (no result: S1P3 ag, S1P1 ag pot)
CN=C(NC#N)SCC(=O)c1ccc(Cl)cc1Cl	S1P1 ag pot 82
Cn1c(COc2ccccc2)nnc1SCCC(=O)Nc1ccccc1	none
COc1ccc(NS(=O)(=O)c2coc(C(N)=O)c2)cc1Cl	none
O=C(NCC1CCCO1)c1ccc(S(=O)(=O)N2CCCCC2)cc1 (centres undefined)	none
CCCCNC(=O)CCn1nc(-c2ccccc2)ccc1=O	none
COC(=O)C1=C(C)OC(N)=C(C#N)C1c1cc(OC)c(OCC(N)=O)cc1Cl (centres undefined)	none
CCCCCCC1/C(=N/O)CCC1C(=O)OC (centres undefined)	none
Nc1cccc2cnccc12	HTR1E antagonist 33
CCOc1ccccc1N1CCN(C(=O)c2ccncc2)CC1	none
COc1ccccc1NC(=O)Nc1nnc(C(C)C)s1	HTR1E antagonist 29 (no result: 5HT1a antag)
C=CCn1c(=O)c2ccccc2n2c(SCc3nnc(-c4ccccc4Br)o3)nnc12	none
N#CCCN(C(=O)CN1C(=O)NC2(CCCC2)C1=O)c1ccccc1F	5HT1a ag 82 (no result: S1P3 ag, S1P1 ag pot)

Screens (PubChem)
